Legend:
[1] = Inhibition of full-length GST-tagged mouse BRAF V600E mutant using MEK1 as substrate preincubated for 1 hr
Procedure, shortened: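 Mouse full-length GST-tagged BRAF V600E (7.5 ng) pre-incubated 1 h at room temperature with compound in assay dilution buffer. Reaction started by adding 200 ng His-tagged full-length human MEK1, 200 µM ATP (0.8 µCi hot ATP) and 30 mM MgCl2, then run 25 min at room temperature. Quenched with LDS buffer and heated 5 min at 70 °C. Products separated on 4-12% gel, which was dried and read on a phosphor screen. No-enzyme and no-inhibitor controls included, triplicate.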

[2] = Antiproliferative activity against human WM266.4 cells after 48 hrs by MTT assay; type: functional, cell-based; settings: WM 266-4, 48 h
Procedure, shortened: (§1)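 Cells grown to log phase in RPMI 1640 with 10% FBS, seeded at 2 × 10^4 cells/mL and left 24 h at 37 °C, 5% CO2. Compounds added at pre-set concentrations, sorafenib as positive control, 48 h exposure. MTT (2.5 mg/mL in PBS) added for 4 h, then SDS-isobutanol-HCl extraction overnight at 37 °C. OD read at 570 nm. Three replicate wells per concentration, each assay run at least three times.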

MCF7 [3] = experiment: Antiproliferative activity against human MCF7 cells after 48 hrs by MTT assay; type: functional, cell-based; settings: MCF7, 48 h; procedure, shortened: as §1
WM 266-4 [4] = experiment: Induction of apoptosis in human WM266.4 cells assessed as necrotic cells at 1 uM after 48 hrs using annexin V-FITC/PI by flow cytometry (reference value: 1.26 %); type: functional
WM 266-4 [5] = experiment: Induction of apoptosis in human WM266.4 cells assessed as late apoptotic cells at 1 uM after 48 hrs using annexin V-FITC/PI by flow cytometry (reference value: 6.56 %); type: functional
MCF7 [6] = experiment: Induction of apoptosis in human MCF7 cells assessed as late apoptotic cells at 1 uM after 48 hrs using annexin V-FITC/PI by flow cytometry (reference value: 5.12 %); type: functional
WM 266-4 [7] = experiment: Induction of apoptosis in human WM266.4 cells assessed as necrotic cells at 3 uM after 48 hrs using annexin V-FITC/PI by flow cytometry (reference value: 1.26 %); type: functional
WM 266-4 [8] = experiment: Induction of apoptosis in human WM266.4 cells assessed as early apoptotic cells at 1 uM after 48 hrs using annexin V-FITC/PI by flow cytometry (reference value: 5.79 %); type: functional
MCF7 [9] = experiment: Induction of apoptosis in human MCF7 cells assessed as viable cells at 1 uM after 48 hrs using annexin V-FITC/PI by flow cytometry (reference value: 91.07 %); type: functional; settings: MCF7, 48 h, read-out: Activity
WM 266-4 [10] = experiment: Induction of apoptosis in human WM266.4 cells assessed as early apoptotic cells at 3 uM after 48 hrs using annexin V-FITC/PI by flow cytometry (reference value: 5.79 %); type: functional
WM 266-4 [11] = experiment: Induction of apoptosis in human WM266.4 cells assessed as viable cells at 1 uM after 48 hrs using annexin V-FITC/PI by flow cytometry (reference value: 86.39 %); type: functional; settings: WM 266-4, 48 h, read-out: Activity
MCF7 [12] = experiment: Induction of apoptosis in human MCF7 cells assessed as early apoptotic cells at 1 uM after 48 hrs using annexin V-FITC/PI by flow cytometry (reference value: 3.52 %); type: functional
MCF7 [13] = experiment: Induction of apoptosis in human MCF7 cells assessed as necrotic cells at 3 uM after 48 hrs using annexin V-FITC/PI by flow cytometry (reference value: 0.29 %); type: functional
MCF7 [14] = experiment: Induction of apoptosis in human MCF7 cells assessed as late apoptotic cells at 3 uM after 48 hrs using annexin V-FITC/PI by flow cytometry (reference value: 5.12 %); type: functional
MCF7 [15] = experiment: Induction of apoptosis in human MCF7 cells assessed as necrotic cells at 1 uM after 48 hrs using annexin V-FITC/PI by flow cytometry (reference value: 0.29 %); type: functional
WM 266-4 [16] = experiment: Induction of apoptosis in human WM266.4 cells assessed as late apoptotic cells at 3 uM after 48 hrs using annexin V-FITC/PI by flow cytometry (reference value: 6.56 %); type: functional
WM 266-4 [17] = experiment: Induction of apoptosis in human WM266.4 cells assessed as viable cells at 3 uM after 48 hrs using annexin V-FITC/PI by flow cytometry (reference value: 86.39 %); type: functional; settings: WM 266-4, 48 h, read-out: Activity
MCF7 [18] = experiment: Induction of apoptosis in human MCF7 cells assessed as early apoptotic cells at 3 uM after 48 hrs using annexin V-FITC/PI by flow cytometry (reference value: 3.52 %); type: functional
MCF7 [19] = experiment: Induction of apoptosis in human MCF7 cells assessed as viable cells at 3 uM after 48 hrs using annexin V-FITC/PI by flow cytometry (reference value: 91.07 %); type: functional; settings: MCF7, 48 h, read-out: Activity

Row | SMILES | IC50 [1] | IC50 (MCF7 [3]) | IC50 [2] | further results
1 | COc1ccc(C2=NN(c3nc(-c4ccc(C(F)(F)F)cc4)cs3)C(c3cccs3)C2)cc1 (centres undefined) | 10900 nM | 45700 nM | 8110 nM | –
2 | COc1ccc(-c2csc(N3N=C(c4ccc(F)cc4)CC3c3cccs3)n2)cc1 (centres undefined) | 5120 nM | 14200 nM | 4420 nM | –
3 | Cc1ccc(C2=NN(c3nc(-c4ccc(C(F)(F)F)cc4)cs3)C(c3cccs3)C2)cc1 (centres undefined) | 6180 nM | 31500 nM | 2110 nM | –
4 | Brc1ccc(C2=NN(c3nc(-c4ccccc4)cs3)C(c3cccs3)C2)cc1 (centres undefined) | 2190 nM | 6790 nM | 1870 nM | –
5 | COc1ccc(C2=NN(c3nc(-c4ccc(Br)cc4)cs3)C(c3cccs3)C2)cc1 (centres undefined) | 4010 nM | 21200 nM | 5870 nM | –
6 | Clc1ccc(C2=NN(c3nc(-c4ccc(Br)cc4)cs3)C(c3cccs3)C2)cc1 (centres undefined) | 4780 nM | 14700 nM | 1450 nM | –
7 | Brc1ccc(C2=NN(c3nc(-c4ccc(Br)cc4)cs3)C(c3cccs3)C2)cc1 (centres undefined) | 8870 nM | 28300 nM | 13000 nM | –
8 | Cc1ccc(C2=NN(c3nc(-c4ccccc4)cs3)C(c3cccs3)C2)cc1 (centres undefined) | 3880 nM | 18600 nM | 7520 nM | –
9 | COc1ccc(C2=NN(c3nc(-c4ccc(OC)cc4)cs3)C(c3cccs3)C2)cc1 (centres undefined) | 5230 nM | 16200 nM | 31600 nM | –

The next molecules have a lower IC50 [1] than those just listed; values first:

Row | IC50 [1] | IC50 (MCF7 [3]) | SMILES | IC50 [2] | further results
10 | 110 nM | 4770 nM | COc1ccc(-c2csc(N3N=C(c4ccc(C)cc4)CC3c3cccs3)n2)cc1 (centres undefined) | 3770 nM | –
11 | 30 nM | 190 nM | CNC(=O)c1cc(Oc2ccc(NC(=O)Nc3ccc(Cl)c(C(F)(F)F)c3)cc2)ccn1 [SORAFENIB] | 60 nM | –
12 | 670 nM | 2340 nM | Fc1ccc(C2=NN(c3nc(-c4ccccc4)cs3)C(c3cccs3)C2)cc1 (centres undefined) | 170 nM | –
13 | 90 nM | 190 nM | Clc1ccc(C2=NN(c3nc(-c4ccccc4)cs3)C(c3cccs3)C2)cc1 (centres undefined) | 2190 nM | –
14 | 560 nM | 2010 nM | Cc1ccc(C2=NN(c3nc(-c4ccc(Br)cc4)cs3)C(c3cccs3)C2)cc1 (centres undefined) | 18400 nM | –
15 | 190 nM | 2480 nM | COc1ccc(-c2csc(N3N=C(c4ccc(Cl)cc4)CC3c3cccs3)n2)cc1 (centres undefined) | 1310 nM | –
16 | 1860 nM | 8280 nM | Fc1ccc(C2=NN(c3nc(-c4ccc(Br)cc4)cs3)C(c3cccs3)C2)cc1 (centres undefined) | 220 nM | –
17 | 1110 nM | 9010 nM | COc1ccc(C2=NN(c3nc(-c4ccccc4)cs3)C(c3cccs3)C2)cc1 (centres undefined) | 2120 nM | –
18 | 80 nM | 680 nM | COc1ccc(-c2csc(N3N=C(c4ccc(Br)cc4)CC3c3cccs3)n2)cc1 (centres undefined) | 2010 nM | –
19 | 2090 nM | 7810 nM | FC(F)(F)c1ccc(-c2csc(N3N=C(c4ccc(Br)cc4)CC3c3cccs3)n2)cc1 (centres undefined) | 27400 nM | –
20 | 50 nM | 160 nM | FC(F)(F)c1ccc(-c2csc(N3N=C(c4ccc(Cl)cc4)CC3c3cccs3)n2)cc1 (centres undefined) | 120 nM | Activity (WM 266-4 [4]): 0.09%; Activity (WM 266-4 [5]): 17.54%; Activity (MCF7 [6]): 27.25%; Activity (WM 266-4 [7]): 3.54%; Activity (WM 266-4 [8]): 14.13%; viability at 1 µM (MCF7 [9]): 32.4%; Activity (WM 266-4 [10]): 47.19%; viability at 1 µM (WM 266-4 [11]): 68.2%; Activity (MCF7 [12]): 39.15%; Activity (MCF7 [13]): 3.54%; Activity (MCF7 [14]): 33.01%; Activity (MCF7 [15]): 1.2%; Activity (WM 266-4 [16]): 38.25%; viability at 3 µM (WM 266-4 [17]): 11%; Activity (MCF7 [18]): 43.69%; viability at 3 µM (MCF7 [19]): 19.8%
21 | 1010 nM | 1330 nM | Fc1ccc(C2=NN(c3nc(-c4ccc(C(F)(F)F)cc4)cs3)C(c3cccs3)C2)cc1 (centres undefined) | 5120 nM | –

Source: ChEMBL document CHEMBL3351319, “Synthesis, biological evaluation and 3D-QSAR study of novel 4,5-dihydro-1H-pyrazole thiazole derivatives as BRAF(V⁶⁰⁰E) inhibitors” (Bioorg Med Chem, 2015)
